Experimental data pooled from the literature.
FABP1: Fatty acid-binding protein, liver (FABP1, Homo sapiens, UniProt P07148)
MAOA: Amine oxidase [flavin-containing] A (MAOA, Homo sapiens, UniProt P21397)
MAL12: Alpha-glucosidase MAL12 (MAL12, Saccharomyces cerevisiae S288c, UniProt P53341)
ADRA1A: Alpha-1A adrenergic receptor (ADRA1A, Homo sapiens, UniProt P35348)

`Cc1cc(SC2=C(O)C[C@@](CCc3ccc(N)cc3)(C(C)C)OC2=O)c(C(C)(C)C)cc1CO` gave a Kd of 1.68 µM (FABP1; ligand displacement, fluorescence).
`CC[C@H](C)[C@H](NC(=O)[C@H](C)NC(=O)[C@H](CCC(=O)O)NC(=O)[C@H](Cc1c[nH]cn1)NC(=O)[C@H](CC(C)C)NC(=O)[C@@H](NC(=O)[C@H](Cc1ccccc1)NC(=O)[C@H](CO)NC(=O)[C@@H](NC(=O)[C@H](CC(C)C)NC(=O)[C@H](CC(=O)O)NC(=O)[C@H](CC(C)C)NC(=O)[C@@H]1CCCN1)[C@@H](C)O)C(C)C)C(=O)O` has an IC50 of 73 µM (MAOA; enzyme activity, inhibitor, fluorescence).
With `CCc1ccc(N2C(=O)/C(=C3/C(=O)N(C)c4ccc(Cl)cc43)NC2=S)cc1` the IC50 was 128 µM (MAL12; enzyme activity, inhibitor, absorbance).
With `O=P(Oc1ccccc1)(Oc1ccccc1)C(NCc1cncc2ccccc12)c1ccc(O)cc1` (stereo not shown) the IC50 was 1.9 µM (sn-1-specific diacylglycerol lipase ABHD11 (ABHD11, Homo sapiens, UniProt Q8NFV4); enzyme activity, inhibitor; lysate).
The Kd of `O=C(Nc1ccc([N+](=O)[O-])cc1Cl)c1cc(Cl)ccc1O` is reported as 9.69 µM (FABP1; ligand displacement, fluorescence).
`CN1C(=S)N(c2ccccc2)C(=O)/C1=C1/C(=O)N(C)c2ccc(Cl)cc21` has an IC50 of 157 µM (MAL12; enzyme activity, inhibitor, absorbance).
The IC50 of `COc1cc(O)cc(/C=C/c2ccc(O)cc2)c1` is reported as 11.7 µM (MAL12; enzyme activity, inhibitor, absorbance; pH 6.8).
`CCOC(=O)c1ccc(OC(=O)CCCCCN=C(N)N)cc1` gave an IC50 of 15.6 µM (Kallikrein-7 (KLK7, Homo sapiens, UniProt P49862); enzyme activity, inhibitor).
`O=S(=O)(O)C(F)(F)C(F)(F)C(F)(F)C(F)(F)C(F)(F)C(F)(F)F` has a Kd of 11.2 µM (FABP1; ligand displacement, fluorescence).
For `COc1cc2c3c(c1OC)-c1c(OC)ccc(Cl)c1CC3N(C)CC2` (racemic), the Ki was 0.023 µM (ADRA1A; cell-free assay, radioligand).
`CC[C@H](C)[C@H](N)C(=O)N1CCC[C@H]1C(=O)N1CCC[C@H]1C(=O)NCC(=O)N[C@H](C(=O)N1CCC[C@H]1C(=O)N[C@@H](Cc1ccc(O)cc1)C(=O)O)C(C)C` gave an IC50 of 829 µM (MAOA; enzyme activity, inhibitor, fluorescence).
The Ki of `COc1cc2c3c(c1OC)-c1c(OC)ccc(Br)c1CC3N(C)CC2` (stereo not shown) is reported as 0.016 µM (ADRA1A; cell-free assay, radioligand).
With `COc1cc2c(cc1OC)CN(CCc1ccc(NC(=O)c3cccc4c(=O)c5cccc(OC)c5[nH]c34)cc1)CC2` the Ki was 0.183 µM (ADRA1A; cell-free assay).
